# Hits are enriched below; roughly 2.2% of the tested compounds scored in any of these assays.
# V-ATPase pHluor – alters yeast V-ATPase proton transport | AID 504577 | S. cerevisiae, pHLuorin cytosolic pH fluorescence | response, % at 10 µM | 0.37% of 350,000 active; in the data active means response mostly above about 7.3%, no sharp cut-off; inactive means mostly below about 5.4%; further: actives read high
# NR2E3 ag-1 – activates human photoreceptor nuclear receptor NR2E3; Q9Y5X4; GST-NR2E3/biotin-RetCOR TR-FRET, 1536-well; AID 2300; inhibition of corepressor binding, % at 4.78 µM; 0.12% of 320,000 active;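 active means percent inhibition above the cutoff of mean plus 3 SD of all tested compounds, set per screening campaign, cut at about 20% in these data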;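 further: 0% = DMSO wells and 100% = biotin wells as full block of FRET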
# Target sequence (Q9Y5X4 whole entry, looked up): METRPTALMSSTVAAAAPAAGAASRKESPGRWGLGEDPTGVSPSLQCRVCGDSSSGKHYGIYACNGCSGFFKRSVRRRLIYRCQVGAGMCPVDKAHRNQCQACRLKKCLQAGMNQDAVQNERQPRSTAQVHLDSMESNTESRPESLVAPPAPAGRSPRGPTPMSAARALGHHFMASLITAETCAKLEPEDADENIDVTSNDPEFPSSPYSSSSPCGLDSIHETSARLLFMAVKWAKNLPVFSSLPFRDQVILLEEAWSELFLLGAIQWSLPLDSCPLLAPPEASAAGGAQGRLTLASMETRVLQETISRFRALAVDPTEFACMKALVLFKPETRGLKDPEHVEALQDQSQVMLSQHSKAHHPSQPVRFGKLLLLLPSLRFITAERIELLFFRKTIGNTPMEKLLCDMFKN
#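 Material: NR2E3–RetCOR corepressor complex | Quantity: 1.35 nM GST-tagged NR2E3 final | Schedule: 5 h at 4 °C | Replication: Singlicate compound wells | Reagent: RetCOR corepressor, biotinylated, 7 nM | Controls: Biotin wells as high control, 0.6% DMSO wells as low control | Signal: TR-FRET, Eu(K)-anti-GST donor, streptavidin-D2 acceptor, ex 340, em 617/671 nm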
# Env fusion inh – HIV envelope-mediated fusion inhibition; HeLa-JRFL Env/CEM21 cell fusion, luciferase; inhibition, % at 12.3 µM; 1.1% of 360,000 active; AID 651610;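 active means mean replicate inhibition score of at least 50 and every replicate individually at or above 50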;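 further: 0% = plate neutral controls and 100% = maraviroc near 300 nM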
# NR2E3 ag-2 – activates human NR2E3 receptor. CHO-S Gal4-NCOR/VP16-NR2E3 two-hybrid, luciferase. inhibition of corepressor binding, % at 3.98 µM. Q9Y5X4. 0.35% of 360,000 active;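 active means inhibition above the mean of all tested compounds plus 3 SD, cut at about 70% in these data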;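 further: 0% = DMSO with NR2E3 transfected cells and 100% = cells lacking NR2E3 construct; higher means lower luciferase signal from less NR2E3 corepressor binding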
# GalR3 antagonist – human GalR3 antagonism. O60755. HEK293 GalR3-CNG cAMP membrane potential fluorescence; galR3 body fused to GalR1 C-terminus. inhibition, % at 3 µM. 0.44% of 360,000 active;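 active means inhibition above the screen-wide average plus 3 SD, cut at about 13% in these data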;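 further: forskolin and galanin both at EC90 stimulate the cells; cAMP rise reported by CNG channel membrane potential dye signal; 0% = forskolin plus galanin with DMSO and 100% = forskolin alone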
# Target sequence (O60755 1-299 limits assumed): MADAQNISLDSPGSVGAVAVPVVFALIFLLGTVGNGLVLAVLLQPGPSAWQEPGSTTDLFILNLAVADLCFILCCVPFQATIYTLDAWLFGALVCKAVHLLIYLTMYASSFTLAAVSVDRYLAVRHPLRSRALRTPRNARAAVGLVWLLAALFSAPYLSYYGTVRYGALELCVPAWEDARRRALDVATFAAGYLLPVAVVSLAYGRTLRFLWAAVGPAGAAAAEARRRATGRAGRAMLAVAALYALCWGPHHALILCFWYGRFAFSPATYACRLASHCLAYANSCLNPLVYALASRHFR
# FXN GAA850 act – increases GAA850 frataxin promoter reporter activity; 0.56% of 360,000 active; activation, % at 6 µM; HEK293 lucGAA850 FXN promoter luciferase reporter, 24 h; percent of 10 µM SAHA response;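 active means activation above the average of all compounds screened plus 3 SD, cutoff fixed separately per campaign, cut at about 7.5% in these data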;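 further: 0% = DMSO wells and 100% = 10 µM SAHA wells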
# * marks the source's active call; other numbers are inactive results; x = no result shown; [ ] = remark or other dose.
SMILES,V-ATPase pHluor,NR2E3 ag-1,Env fusion inh,NR2E3 ag-2,GalR3 antagonist,FXN GAA850 act
CNC[C@@H]1OCCCC[C@@H](C)Oc2ccc(NC(=O)Nc3c(C)noc3C)cc2C(=O)N([C@H](C)CO)C[C@H]1C,x,x,-5[16.7 µM],x,x,x
COc1cccc(CNC(=O)C[C@@H]2C=C[C@H](NC(=O)C3CCC3)[C@H](CO)O2)c1,x,x,65*[16.7 µM],x,x,x
O=C(CSc1nnc(CNc2ccc(F)cc2)o1)N1c2ccccc2Sc2ccccc21,2,0,64*,5,-5,-4
COCC(=O)Nc1ccc2c(c1)C(=O)N(C)C[C@@H](OC)[C@H](C)CN(Cc1ccccc1)[C@H](C)CO2,x,x,-17[16.7 µM],x,x,x
CC(C)(C)OC(=O)NCCCC[C@H](NC(=O)c1[nH]cnc1C(=O)Nc1ccc(CNC(=O)OC(C)(C)C)cc1)C(=O)OC(C)(C)C,x,5,72*,x,-6,x
CN(c1ncnc(N)c1[N+](=O)[O-])C1CCS(=O)(=O)C1 (stereo not drawn),0,0,59*,-32,3,-7
COc1cccc(-c2cnc3c(NC=O)cc(-c4ccc(OC)cc4OC)cn23)c1,x,x,-124,27,4,-1
CC(C)[C@H](NC(=O)c1ccco1)C(=O)NC12CC3CC(CC(C3)C1)C2,5,3,58*,23,-7,5
O=C(Cn1ncc(Cl)c(Cl)c1=O)NC(=O)NC1CCCCC1,0,x,61*,20,-3,-11
C[C@H](O)C#Cc1ccc2c(c1)O[C@@H](CN(C)CC1CCOCC1)[C@@H](C)CN([C@H](C)CO)S2(=O)=O,x,x,35[16.7 µM],x,x,x
COCC1CCCN(Cc2cn(Cc3ccccc3)nc2-c2cc3ccccc3o2)C1 (stereo not drawn),-2,2,58*,11,5,3
CCCCCc1ccc(OCCCC[n+]2cccc(C)c2)c(CCCCC)c1,-1,2,56*,-5,-5,-8
CN1CC(c2ccccc2)C2(SC(=S)N(Cc3ccco3)C2=O)C12C(=O)Nc1ccccc12 (stereo not drawn),-2,3,77*,2,-8,-7
C[C@H]1Cn2cnc(C(=O)N3CCN(c4ccccc4)CC3)c2C(=O)N1,x,x,88*,x,-4,x
CC(C)NC(=O)N(C)C[C@@H]1Oc2ccc(NC(=O)NC3CCCCC3)cc2CC(=O)N([C@@H](C)CO)C[C@@H]1C,x,x,2[16.7 µM],x,x,x
CCCC(=O)Nc1ccc2c(c1)C(=O)N(C)C[C@@H](OC)[C@H](C)CN(C(=O)c1ccccc1F)[C@@H](C)CO2,x,x,2[16.7 µM],x,x,x
C[C@@H]1CN([C@@H](C)CO)S(=O)(=O)c2ccc(-c3cccnc3)cc2O[C@@H]1CN(C)C(=O)C1CCC1,x,x,-10[16.7 µM],x,x,x
Cc1ccc(S(=O)(=O)Nc2ccc3c(c2)C(=O)N([C@H](C)CO)C[C@H](C)[C@@H](CN(C)Cc2ccc(C(=O)O)cc2)OCCCC[C@H](C)O3)cc1,x,x,9[16.7 µM],x,x,x
Cc1ccc(S(=O)(=O)N(C)C[C@@H]2OCCCC[C@H](C)Oc3ccc(NS(=O)(=O)c4c(C)noc4C)cc3C(=O)N([C@@H](C)CO)C[C@@H]2C)cc1,x,x,19[16.7 µM],x,x,x
COc1ccc(N(C(=O)c2ccco2)C(C(=O)NC2CCCC2)c2ccncc2)cc1 (stereo not drawn),2,0,-8,12,-7,0
Cc1ccc2c(c1)c1c3n2CCN(CCC#N)C3CCC1 (stereo not drawn),0,x,72*,-29,-4,-1
C[C@@]12C(=O)N(Cc3ccccc3)CC(=O)N1[C@H]1c3ccccc3OC[C@@H]1[C@@H]2c1ccccc1,0,-1,104*,2,0,7
COC(=O)Cc1nnn2c1[C@@H](C)[C@@H](c1ccccc1Br)O[C@@H](C)C2,x,x,59*,x,-1,x
C[C@@H]1CCCCO[C@@H](CN(C)C(=O)Nc2ccc3c(c2)OCO3)[C@H](C)CN([C@@H](C)CO)C(=O)c2cc(NC(=O)Nc3ccc(C(F)(F)F)cc3)ccc2O1,x,x,22[16.7 µM],x,x,x
Cc1noc(C)c1S(=O)(=O)Nc1ccc2c(c1)CC(=O)N([C@@H](C)CO)C[C@@H](C)[C@H](CN(C)Cc1ccc(Cl)c(Cl)c1)O2,x,x,85*[16.7 µM],x,x,x
SMILES,V-ATPase pHluor,NR2E3 ag-1,Env fusion inh,NR2E3 ag-2,GalR3 antagonist,FXN GAA850 act
C[C@H]1CN([C@@H](C)CO)C(=O)c2cc(NS(=O)(=O)c3cccs3)ccc2O[C@@H]1CN(C)CC1CCCCC1,x,x,-23[16.7 µM],x,x,x
Cn1c(-c2ccccc2)c(C#Cc2ccc(N)cc2)c2ccccc21,-3,x,70*,-9,-2,3
Cc1nn(Cc2ccc([N+](=O)[O-])cc2)c(=O)n1N(C)c1ncc(C(F)(F)F)cc1Cl,-50,-2,63*,19,-7,6
O=C(c1ccccc1)c1cc(Cl)ccc1N1C(=O)C=CC1=O,13*,x,-18,5,1,4
Cc1[nH]nc2c1C(c1cccs1)C(C#N)=C(N)O2 (stereo not drawn),-3,3,4,-4,3,-1
COc1cc(-c2c(-c3cc(OC)c(OC)c(OC)c3)noc2C)ccc1F,x,5,68*,x,3,x
COc1ccc(S(=O)(=O)N(C)C[C@@H]2Oc3cc(C#CC4CC4)ccc3S(=O)(=O)N([C@H](C)CO)C[C@@H]2C)cc1,x,x,20[16.7 µM],x,x,x
CC(=O)N1CCc2cc(S(=O)(=O)NCCCN3CCCCC3)ccc21,3,0,-7,8,-5,1
CCCCCCOc1ccc(OC(=O)c2ccncc2)cc1,0,3,70*,3,-3,4
CCOC(=O)N1CCN(C(=O)c2cc3c(=O)n(C)c4ccccc4c3n2C)CC1,-2,-1,66*,9,0,1
CCc1ccc(C2C(C#N)=C(N)SC(N)=C2C#N)s1,3,18,x,11,x,3
C[C@@H]1CC[C@]2(C(=O)O)CC[C@]3(C)C(=CCC4[C@]56CC[C@@](O)(OC5)C(C)(C)C6CC[C@]43C)C2[C@H]1C (stereo partly drawn),-1,-3,x,94*,x,-3
CCCN(C)C[C@@H]1Oc2cc(C#C[C@@H](C)O)ccc2S(=O)(=O)N([C@@H](C)CO)C[C@@H]1C,x,x,-12[16.7 µM],x,x,x
CC(=O)N[C@@H]1C=C[C@H](CC(=O)NCc2ccc(Cl)cc2)O[C@H]1CO,x,x,7[16.7 µM],x,x,x
C[C@@H]1CCCCO[C@@H](CN(C)C(=O)c2ccccc2)[C@H](C)CN([C@H](C)CO)C(=O)c2cc(NC(=O)Nc3ccc4c(c3)OCO4)ccc2O1,x,x,-19[16.7 µM],x,x,x
CN(C)S(=O)(=O)NCCNC(=O)c1cc(OCC(F)(F)F)ccc1OCC(F)(F)F,-1,1,2,-8,4,0
C[C@@H]1CN([C@@H](C)CO)C(=O)c2cc(NC(=O)NC3CCCCC3)ccc2O[C@@H](C)CCCCO[C@H]1CN(C)Cc1ccc(C(=O)O)cc1,x,x,25[16.7 µM],x,x,x

# Screens (PubChem BioAssay)
